Here are results for three compounds from ChEMBL document CHEMBL2146426, “Antitubercular nitrofuran isoxazolines with improved pharmacokinetic properties” (Bioorg Med Chem, 2012).

≈ marks a conversion by molar mass, not a printed value.

A short description of data set [1]: Cmax in rat at 10 mg/kg, iv. The class given is ADME, organism-based. Details: dose 10 mg/kg, route intravenous. As to conditions: in vivo. An outline of the steps:
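Rats (n=5) given 10 mg/kg IV via femoral vein catheter. Vehicle was 2% ethanol/saline or 30% DMSO/30% propylene glycol/20% PEG 3000/20% saline, depending on compound. Serial plasma sampled 0–48 h and assayed by LC-MS/MS after acetonitrile precipitation. Cmax read by visual inspection of the concentration–time curve.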

Data set [2] is described as follows: Volume of distribution in rat. The class given is ADME, organism-based. To be noted: in vivo. Summed up: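 Plasma concentration–time data from rats (n=5) after IV 10 mg/kg or oral 100 mg/kg. Samples taken 0.25–48 h and measured by LC-MS/MS. Non-compartmental analysis; Vd calculated as AUMC0-∞ × dose divided by the square of AUC0-∞.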
Data set [3] is described as follows: Drug excretion in rat urine. The class given is ADME. As to conditions: read-out: Drug excretion.
Data set [4] in a line: Solubility of the compound at pH 7.4 after 18 hrs by UV spectrometry. The class given is physicochemical. To be noted: buffer, pH 7.4. An outline of the steps:
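10 mM DMSO stocks diluted 100-fold in system solution buffer pH 7.4 and held 18 h at room temperature. Filtered, diluted 1:1 with isopropanol and measured by UV (230–500 nm). Compared against a 600-fold diluted reference in buffer/isopropanol. Triplicates.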

Data set [5] can be described thus: Plasma protein binding in mouse at 10 uM after 4 hrs by LC/MS analysis. The class given is ADME, cell-free. To be noted: read-out: PPB (converted). Summed up: (§1)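 Compound at 10 µM (0.1% DMSO) in mouse or human plasma. Rapid equilibrium dialysis (MWCO 8K) against DPBS pH 7.4, 4 h at 37°C with orbital shaking. Both chambers matrix-matched, precipitated with acetonitrile containing warfarin internal standard, quantified by LC–MS. %Free = buffer/plasma × 100; %Bound = 100 − %Free.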

The nature of data set [6]: Plasma protein binding in human at 10 uM after 4 hrs by LC/MS analysis. As to conditions: read-out: PPB (converted). The class given is ADME, cell-free. Summed up: as §1
In data set [7] the test system is Staphylococcus aureus. The experiment in a line: Antibacterial activity against Staphylococcus aureus ATCC 29213 after overnight incubation by microbroth dilution technique. The class given is functional. An outline of the steps:
(§2)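 Two-fold serial broth dilutions per CLSI; inoculum about 10^5 CFU/mL; top final drug concentration 200 µg/mL; incubated aerobically overnight at 37°C. MIC read visually as the lowest concentration with no visible growth.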
For orientation: Dilution methods test growth across graded concentrations, often in twofold steps.

In data set [8] the test system is Streptococcus pyogenes. Description: Antibacterial activity against Streptococcus pyogenes ATCC 700294 after overnight incubation by microbroth dilution technique. The class given is functional. An outline of the steps: as §2
Data set [9] relates to Streptococcus pneumoniae. The experiment in a line: Antibacterial activity against Streptococcus pneumoniae DAW27 after overnight incubation by microbroth dilution technique. The class given is functional. Summed up: as §2
In data set [10] the test system is Enterococcus faecalis. The experiment in a line: Antibacterial activity against Enterococcus faecalis ATCC 3186 after overnight incubation by microbroth dilution technique. The class given is functional. An outline of the steps: as §2
Data set [11] has as its system Bacillus subtilis. Description: Antibacterial activity against Bacillus subtilis ATCC 23857 after overnight incubation by microbroth dilution technique. The class given is functional. Summed up: (§3)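 Non-mycobacterial strains: two-fold serial dilutions in broth by CLSI microbroth dilution. Inoculum about 10^5 cfu/mL; top final drug concentration 200 µg/mL. Aerobic incubation at 37°C overnight. MIC read visually as the lowest concentration with no visible growth.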

For data set [12], the system named is Bacillus anthracis. Description: Antibacterial activity against Bacillus anthracis Sterne 34F2 after overnight incubation by microbroth dilution technique. The class given is functional. Summed up:
as §3

Data set [13] deals with Escherichia coli. The experiment in a line: Antibacterial activity against Escherichia coli K12 after overnight incubation by microbroth dilution technique. The class given is functional. To be noted: K-12. An outline of the steps:
as §3

Data set [14] is described as follows: Cmax in Sprague-Dawley rat at 10 mg/kg, iv. As to conditions: in vivo. More on the design: dose 10 mg/kg, route intravenous. The class given is ADME, organism-based. Summed up:
(§4)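 Rats, n=5, given 10 mg/kg IV via femoral vein catheter. Vehicle was 2% ethanol/saline or 30% DMSO/30% propylene glycol/20% PEG 3000/20% saline, depending on compound. Plasma sampled 0–48 h and urine collected in intervals to 48 h; both assayed by LC-MS/MS after acetonitrile precipitation. Non-compartmental analysis: CL = dose/AUC0-∞; fe = cumulative unchanged urinary amount/dose.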

Data set [15] can be described thus: AUC (0 to infinity) in Sprague-Dawley rat at 10 mg/kg, iv. The class given is ADME, organism-based. Details: time infinity, dose 10 mg/kg, route intravenous. As to conditions: plasma. An outline of the steps:
as §4

A short description of data set [16]: Half life in Sprague-Dawley rat at 10 mg/kg, iv. The class given is ADME, organism-based. More on the design: dose 10 mg/kg, route intravenous. To be noted: in vivo. Summed up: as §4
The nature of data set [17]: Clearance in Sprague-Dawley rat at 10 mg/kg, iv. The class given is ADME, organism-based. As to conditions: in vivo. Details: dose 10 mg/kg, route intravenous. An outline of the steps:
as §4

Data set [18] can be described thus: Volume of distribution in Sprague-Dawley rat at 10 mg/kg, iv. As to conditions: in vivo. The class given is ADME, organism-based. Details: dose 10 mg/kg, route intravenous. Summed up: as §4
The nature of data set [19]: Drug excretion in Sprague-Dawley rat urine at 10 mg/kg, iv. The class given is ADME, organism-based. Details: dose 10 mg/kg, route intravenous. As to conditions: read-out: Drug excretion. An outline of the steps:
as §4

Data set [20] deals with Rattus norvegicus. Description: Oral bioavailability in Sprague-Dawley rat at 100 mg/kg. The class given is ADME, organism-based. As to conditions: in vivo. Summed up: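 Fasted rats, n=5, dosed 100 mg/kg by oral gavage. Vehicle was 2% methanol, 60:40 PEG 3000/water or 10% vitamin E TPGS, depending on compound. Plasma sampled to 48 h and assayed by LC-MS/MS. F = (AUCoral×DoseIV)/(AUCIV×Doseoral), referenced to 10 mg/kg IV.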

Data set [21] has as its system Vero. The experiment in a line: Cytotoxicity against african green monkey Vero cells after 72 hrs by MTT assay. The class given is cell-based. As to conditions: Chlorocebus sabaeus. Summed up: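 Vero cells in DMEM with 10% FBS, seeded at ~10% confluency and left to adhere overnight. Two-fold serial dilutions applied for 72 h at 37°C, 5% CO2. MTT read-out at 570 nm after overnight solubilization.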

Data set [22] has as its system Rattus norvegicus. Description: Toxicity in Sprague-Dawley rat assessed as seizures at 10 mg/kg, iv. To be noted: in vivo. Details: dose 10 mg/kg, route intravenous. The class given is organism-based. Summed up: (§5)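 Observed during rat IV pharmacokinetic study (n=5). Single 10 mg/kg dose via femoral vein catheter, flushed with heparinized locking solution. Vehicle was 2% ethanol/saline or 30% DMSO/30% propylene glycol/20% PEG 3000/20% saline. Animals followed with serial blood sampling to 48 h.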

For data set [23], the system named is Rattus norvegicus. Description: Toxicity in Sprague-Dawley rat assessed as mortality at 10 mg/kg, iv. The class given is organism-based. More on the design: dose 10 mg/kg, route intravenous. As to conditions: in vivo. Summed up:
as §5

Data set [24] has as its system Rattus norvegicus. Description: Toxicity in Sprague-Dawley rat assessed as mortality at 100 mg/kg, po. The class given is organism-based. Details: dose 100 mg/kg, route oral. To be noted: in vivo. An outline of the steps: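 Observed during rat oral pharmacokinetic study (n=5). Overnight-fasted animals, water ad libitum, received 100 mg/kg by oral gavage. Vehicle was compound-dependent: 2% methanol (sonicated), 60:40 PEG 3000/water, or 10% vitamin E TPGS. Animals followed with sampling to 48 h.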

Data set [25] can be described thus: Half life in mouse liver microsomes. The class given is ADME, Microsome. An outline of the steps:
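Mouse liver microsomes at 0.6381 mg/mL protein in 0.1 M potassium phosphate pH 7.4 with EDTA. Reaction started with NADPH regenerating system at 37°C; six time points including 0, triplicate wells. Quenched in cold acetonitrile with warfarin internal standard, analysed by LC–MS. Half-life from a first-order least-squares fit.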
In general terms: Liver microsomes are vesicles of endoplasmic reticulum, rich in cytochrome P450 enzymes.

A short description of data set [26]: Half life in human liver microsomes. The class given is ADME, Microsome.
The nature of data set [27]: Apparent permeability of the compound from apical to basal side of human Caco2 cells at 50 umol/L after 2 hrs by UPLC/MS analysis. The class given is ADME, cell-based. To be noted: Caco-2. An outline of the steps: (§6)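 Caco-2 monolayers grown 7 days on Transwell inserts, washed with HBSS/HEPES pH 7.4. Compound at 50 µmol/L added apically or basolaterally, then 2 h at 37°C. Receiver side sampled and quantified by UPLC/MS. Papp = (dQ/dt)/(A×C0), triplicates.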
For orientation: Passage across Caco-2 layers is used to estimate intestinal permeability.

Data set [28] can be described thus: Apparent permeability of the compound from basal to apical side of human Caco2 cells at 50 umol/L after 2 hrs by UPLC/MS analysis. The class given is ADME, cell-based. To be noted: Caco-2. Summed up: as §6

`CC(=O)NC[C@H]1CN(c2ccc(N3CCOCC3)c(F)c2)C(=O)O1` [LINEZOLID] had a Cmax in [1] of 15000 ng/mL. The compound also yielded a Vd in [2] of 0.72 L/kg. In [3], the dose excreted was determined as 73%.

For `CN1CCN(c2ccc(C3CC(c4ccc([N+](=O)[O-])o4)=NO3)cc2)C(=O)C1` (stereo not drawn), the concentration in solution in [4] (solubility at 18 h) was 28.8 µg/mL (≈ 77.8 µM). The fraction unbound at 4 h, 10 µM in [5] is 0.239; in data set [6], 0.426. For the same compound, the MIC in data set [7] was determined as 6.25 µg/mL (≈ 16.9 µM); in data set [8] it was 50 µg/mL (≈ 135 µM); in data set [9], 50 µg/mL (≈ 135 µM); in data set [10], 100 µg/mL (≈ 270 µM); in [11], 6.25 µg/mL (≈ 16.9 µM); in data set [12], 12.5 µg/mL (≈ 33.8 µM). In addition, the MIC in data set [13] came to 50 µg/mL (≈ 135 µM). In data set [14], this compound had a Cmax of 1190 ng/mL. The AUC(0-inf) in [15] amounted to 960 ng·h/mL. The compound also had a half-life in [16] of 36.6 min. In [17], this compound gave a clearance of 194 mL/min/kg. In addition, the Vd in data set [18] is 3.1 L/kg. For the same compound, the dose excreted in [19] came out at 0.68%. The compound further came in with a F in data set [20] of 58.3%. In data set [21], inhibition was half-maximal at 20.3 µg/mL (≈ 54.8 µM) (IC50). In addition, the Activity result in data set [22] is on record as “Toxic”; in data set [23], “Toxic”; in [24], “Non-toxic”.

On to `O=C1COCCN1c1ccc(C2CC(c3ccc([N+](=O)[O-])o3)=NO2)cc1` (stereo not drawn), for which the concentration in solution in data set [4] (solubility at 18 h) was 25.9 µg/mL (≈ 72.4 µM). The half-life in [25] is 84 min; in data set [26], 602 min. Besides, the apical-to-basolateral permeability (Papp A→B) at 2 h, 50 µM in data set [27] turned out to be 12.6 ×10⁻⁶ cm/s. The Papp B→A at 2 h, 50 µM in data set [28] was 56.5 ×10⁻⁶ cm/s. Moreover, the fraction unbound at 4 h, 10 µM in data set [5] is 0.34; in data set [6], 0.357. For the same compound, the MIC in data set [7] was 6.25 µg/mL (≈ 17.5 µM); in [8] it was 100 µg/mL (≈ 280 µM); in [9] it was 200 µg/mL (≈ 560 µM); in data set [10], > 200 µg/mL; in data set [11], 6.25 µg/mL (≈ 17.5 µM); in data set [12] it was 25 µg/mL (≈ 70 µM). Besides, it took 25 µg/mL (≈ 70 µM) to inhibit growth in data set [13] (MIC).

For orientation: Cmax means the highest concentration seen after dosing. What is called Vd is a proportionality between amount in the body and measured concentration, not a real space. In general, solubility refers to the concentration that dissolves in the medium under given conditions. What is called MIC is the lowest concentration found to suppress growth. As a reminder, the AUC(0-inf) is total exposure, with the tail of the curve extrapolated. By half-life is commonly meant the time needed for the level to fall by half in the phase considered. What is called clearance is the rate of elimination divided by the concentration. Usually IC50 stands for the concentration needed to halve the response being measured. As a reminder, the Papp A→B is how fast a substance crosses the layer from the apical side. The term Papp B→A denotes how fast a substance crosses the layer from the basolateral side.
